# The source made the active and inactive calls. The rule behind the calls is not given here.
# Test system: PC-3
# Assay: Cell cycle arrest in human PC3 cells assessed as reduction in accumulation at S phase at IC50 after 24 hrs by propidium iodide staining-based flow cytometric analysis
# Format: functional
# Conditions: not given
row,Structure (SMILES),Activity
1,CC(=O)c1nn(-c2ccc(S(N)(=O)=O)cc2)c2nc3nc(-c4cccs4)cc(-c4ccccc4)c3c(=O)n12,Active

# Biological target: T1, CDK6/cyclin D1 (Homo sapiens) (UniProt P24385+Q00534)
# Assay: Inhibition of CDK6/cyclin D1 (unknown origin) at 1 uM after 20 to 30 mins by scintillation counting analysis relative to control
# Format: protein-complex assay
# Conditions: not given
row,Structure (SMILES),inhibition
1,CC(=O)c1nn(-c2ccc(S(N)(=O)=O)cc2)c2nc3nc(-c4cccs4)cc(-c4ccccc4)c3c(=O)n12,2%

# Test system: PC-3
# Assay: Upregulation of p21 protein level in human PC3 cells at IC50 after 48 hrs by Western blotting analysis relative to control
# Format: functional
# Conditions: not given
row,Structure (SMILES),fold change (FC)
1,CC(=O)c1nn(-c2ccc(S(N)(=O)=O)cc2)c2nc3nc(-c4cccs4)cc(-c4ccccc4)c3c(=O)n12,1.7

# Test system: PC-3
# Assay: Cell cycle arrest in human PC3 cells assessed as accumulation at G0/G1 phase at IC50 after 24 hrs by propidium iodide staining-based flow cytometric analysis
# Format: functional
# Conditions: not given
row,Structure (SMILES),Activity
1,CC(=O)c1nn(-c2ccc(S(N)(=O)=O)cc2)c2nc3nc(-c4cccs4)cc(-c4ccccc4)c3c(=O)n12,Active

# Test system: PC-3
# Assay: Cell cycle arrest in human PC3 cells assessed as reduction in accumulation at G2/M phase at IC50 after 24 hrs by propidium iodide staining-based flow cytometric analysis
# Format: functional
# Conditions: not given
row,Structure (SMILES),Activity
1,CC(=O)c1nn(-c2ccc(S(N)(=O)=O)cc2)c2nc3nc(-c4cccs4)cc(-c4ccccc4)c3c(=O)n12,Active

# Test system: MCF7
# Assay: Cytotoxicity against human MCF7 cells after 48 hrs by sulforhodamine B assay
# Format: functional, cell-based
# Conditions: MCF7, 48 h
# How it was run: (§1)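 Exponentially growing cells harvested with 0.25% trypsin-EDTA, seeded at 1000–2000 cells/well in supplemented DMEM, left 24 h, then exposed 48 h to a concentration series; 5-fluorouracil as reference. Fixed with 10% TCA 1 h at 4 °C, stained 10 min with 0.4% SRB in 1% acetic acid, dye solubilized in Tris-HCl, OD read at 564 nm. IC50 from Boltzmann sigmoidal nonlinear fit; means of at least three experiments.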
row,Structure (SMILES),IC50
1,CC(=O)c1nn(-c2ccc(S(N)(=O)=O)cc2)c2nc3nc(-c4cccs4)cc(-c4ccccc4)c3c(=O)n12,38 µM

# Biological target: T1, CDK6/cyclin D1 (Homo sapiens)
# Assay: Inhibition of CDK6/cyclin D1 (unknown origin) at 10 uM after 20 to 30 mins by scintillation counting analysis relative to control
# Format: protein-complex assay
# Conditions: not given
row,Structure (SMILES),inhibition
1,CC(=O)c1nn(-c2ccc(S(N)(=O)=O)cc2)c2nc3nc(-c4cccs4)cc(-c4ccccc4)c3c(=O)n12,1%

# Test system: PC-3
# Assay: Induction of apoptosis in human PC3 cells assessed as wrinkled cells at IC50 after 24 hrs by acridine orange/ethidium bromide staining-based fluorescence microscopic analysis
# Format: functional, cell-based
# Conditions: not given
row,Structure (SMILES),Activity
1,CC(=O)c1nn(-c2ccc(S(N)(=O)=O)cc2)c2nc3nc(-c4cccs4)cc(-c4ccccc4)c3c(=O)n12,Active

# Biological target: Cyclin-dependent kinase 4/cyclin D1 (Homo sapiens) (UniProt P11802+P24385)
# Assay: Inhibition of CDK4/cyclin D1 (unknown origin) at 10 uM after 20 to 30 mins by scintillation counting analysis relative to control
# Format: protein-complex assay
# Conditions: not given
row,Structure (SMILES),inhibition
1,CC(=O)c1nn(-c2ccc(S(N)(=O)=O)cc2)c2nc3nc(-c4cccs4)cc(-c4ccccc4)c3c(=O)n12,5%

# Test system: PC-3
# Assay: Induction of apoptosis in human PC3 cells assessed as increase in caspase-3 level at IC50 uM after 24 hrs by sandwich enzyme immunoassay relative to control
# Format: functional
# Conditions: not given
row,Structure (SMILES),fold change (FC)
1,CC(=O)c1nn(-c2ccc(S(N)(=O)=O)cc2)c2nc3nc(-c4cccs4)cc(-c4ccccc4)c3c(=O)n12,1.5

# Test system: PC-3
# Assay: Cell cycle arrest in human PC3 cells assessed as increase in accumulation at pre-G phase at IC50 after 48 hrs by propidium iodide staining-based flow cytometric analysis
# Format: functional
# Conditions: not given
row,Structure (SMILES),Activity
1,CC(=O)c1nn(-c2ccc(S(N)(=O)=O)cc2)c2nc3nc(-c4cccs4)cc(-c4ccccc4)c3c(=O)n12,Active

# Test system: PC-3
# Assay: Cytotoxicity against human PC3 cells after 48 hrs by sulforhodamine B assay
# Format: functional, cell-based
# Conditions: PC-3, 48 h
# How it was run: as §1
row,Structure (SMILES),IC50
1,CCOC(=O)c1nn(-c2ccc(S(N)(=O)=O)cc2)c2nc3nc(-c4cccs4)cc(-c4ccccc4)c3c(=O)n12,7.15 µM
2,O=c1[nH]c(N/N=C/c2ccc(Cl)cc2)nc2nc(-c3cccs3)cc(-c3ccccc3)c12,23.8 µM
3,COc1ccc(/C=N/Nc2nc3nc(-c4cccs4)cc(-c4ccccc4)c3c(=O)[nH]2)cc1,18.2 µM
4,CC(=O)c1nn(-c2ccc(F)cc2)c2nc3nc(-c4cccs4)cc(-c4ccccc4)c3c(=O)n12,35.9 µM
5,O=c1[nH]c(N/N=C/c2ccc(F)cc2)nc2nc(-c3cccs3)cc(-c3ccccc3)c12,1.54 µM
6,CC(=O)c1nn(-c2ccc(Cl)cc2)c2nc3nc(-c4cccs4)cc(-c4ccccc4)c3c(=O)n12,22.9 µM
7,CC(=O)c1nn(-c2ccc(C)cc2)c2nc3nc(-c4cccs4)cc(-c4ccccc4)c3c(=O)n12,16.9 µM
8,CCOC(=O)c1nn(-c2ccccc2)c2nc3nc(-c4cccs4)cc(-c4ccccc4)c3c(=O)n12,33.6 µM
9,Nc1n[nH]c2nc3nc(-c4cccs4)cc(-c4ccccc4)c3c(=O)n12,12.3 µM
10,CCOC(=O)c1nn(-c2ccc(C)cc2)c2nc3nc(-c4cccs4)cc(-c4ccccc4)c3c(=O)n12,33.3 µM
11,O=c1c2c(-c3ccccc3)cc(-c3cccs3)nc2nc2[nH][nH]c(=S)n12,32.4 µM
12,CC(=O)c1nn(-c2ccc(S(N)(=O)=O)cc2)c2nc3nc(-c4cccs4)cc(-c4ccccc4)c3c(=O)n12,0.36 µM
13,Cc1n[nH]c2nc3nc(-c4cccs4)cc(-c4ccccc4)c3c(=O)n12,83.9 µM
14,CCOC(=O)c1nn(-c2ccc(Cl)cc2)c2nc3nc(-c4cccs4)cc(-c4ccccc4)c3c(=O)n12,37.4 µM
15,O=c1[nH]cc(F)c(=O)[nH]1 [FLUOROURACIL],12 µM
16,O=c1c2c(-c3ccccc3)cc(-c3cccs3)nc2nc2[nH]ncn12,11.7 µM
17,O=c1[nH]c(N/N=C/c2ccccc2)nc2nc(-c3cccs3)cc(-c3ccccc3)c12,26.8 µM
18,COc1ccc(-n2nc(C(C)=O)n3c(=O)c4c(-c5ccccc5)cc(-c5cccs5)nc4nc23)cc1,19.5 µM
19,Cc1ccc(/C=N/Nc2nc3nc(-c4cccs4)cc(-c4ccccc4)c3c(=O)[nH]2)cc1,0.63 µM
20,O=c1[nH][nH]c2nc3nc(-c4cccs4)cc(-c4ccccc4)c3c(=O)n12,12.7 µM
21,CC(=O)c1nn(-c2ccccc2)c2nc3nc(-c4cccs4)cc(-c4ccccc4)c3c(=O)n12,32.3 µM

# Test system: PC-3
# Assay: Upregulation of p21 protein level in human PC3 cells at IC50 after 48 hrs by immunocytochemical analysis
# Format: functional, cell-based
# Conditions: not given
row,Structure (SMILES),Activity
1,CC(=O)c1nn(-c2ccc(S(N)(=O)=O)cc2)c2nc3nc(-c4cccs4)cc(-c4ccccc4)c3c(=O)n12,Active

# Test system: HepG2
# Assay: Cytotoxicity against human HepG2 cells after 48 hrs by sulforhodamine B assay
# Format: functional, cell-based
# Conditions: HepG2, 48 h
# How it was run: as §1
row,Structure (SMILES),IC50
1,CC(=O)c1nn(-c2ccc(S(N)(=O)=O)cc2)c2nc3nc(-c4cccs4)cc(-c4ccccc4)c3c(=O)n12,56.6 µM

# Test system: PC-3
# Assay: Induction of apoptosis in human PC3 cells assessed as condensed and fragmented chromatin at IC50 after 48 hrs by acridine orange/ethidium bromide staining-based fluorescence microscopic analysis
# Format: functional, cell-based
# Conditions: not given
row,Structure (SMILES),Activity
1,CC(=O)c1nn(-c2ccc(S(N)(=O)=O)cc2)c2nc3nc(-c4cccs4)cc(-c4ccccc4)c3c(=O)n12,Active

# Test system: A549
# Assay: Ratio of 5-fluorouracil IC50 to compound IC50 for human A549 cells
# Format: functional
# Conditions: not given
row,Structure (SMILES),Ratio IC50
1,CC(=O)c1nn(-c2ccc(S(N)(=O)=O)cc2)c2nc3nc(-c4cccs4)cc(-c4ccccc4)c3c(=O)n12,10

# Test system: PC-3
# Assay: Induction of apoptosis in human PC3 cells assessed as increase in caspase-3 level at IC50 uM after 48 hrs by sandwich enzyme immunoassay relative to control
# Format: functional
# Conditions: not given
row,Structure (SMILES),fold change (FC)
1,CC(=O)c1nn(-c2ccc(S(N)(=O)=O)cc2)c2nc3nc(-c4cccs4)cc(-c4ccccc4)c3c(=O)n12,2

# Test system: PC-3
# Assay: Induction of apoptosis in human PC3 cells assessed as condensed and fragmented chromatin at IC50 after 24 hrs by acridine orange/ethidium bromide staining-based fluorescence microscopic analysis
# Format: functional, cell-based
# Conditions: not given
row,Structure (SMILES),Activity
1,CC(=O)c1nn(-c2ccc(S(N)(=O)=O)cc2)c2nc3nc(-c4cccs4)cc(-c4ccccc4)c3c(=O)n12,Active

# Test system: A549
# Assay: Cytotoxicity against human A549 cells after 48 hrs by sulforhodamine B assay
# Format: functional, cell-based
# Conditions: A549, 48 h
# How it was run: as §1
row,Structure (SMILES),IC50
1,CCOC(=O)c1nn(-c2ccc(S(N)(=O)=O)cc2)c2nc3nc(-c4cccs4)cc(-c4ccccc4)c3c(=O)n12,16.4 µM
2,O=c1[nH]c(N/N=C/c2ccc(Cl)cc2)nc2nc(-c3cccs3)cc(-c3ccccc3)c12,40.8 µM
3,COc1ccc(/C=N/Nc2nc3nc(-c4cccs4)cc(-c4ccccc4)c3c(=O)[nH]2)cc1,18.7 µM
4,CC(=O)c1nn(-c2ccc(F)cc2)c2nc3nc(-c4cccs4)cc(-c4ccccc4)c3c(=O)n12,39.1 µM
5,O=c1[nH]c(N/N=C/c2ccc(F)cc2)nc2nc(-c3cccs3)cc(-c3ccccc3)c12,3.36 µM
6,CC(=O)c1nn(-c2ccc(Cl)cc2)c2nc3nc(-c4cccs4)cc(-c4ccccc4)c3c(=O)n12,30.6 µM
7,CC(=O)c1nn(-c2ccc(C)cc2)c2nc3nc(-c4cccs4)cc(-c4ccccc4)c3c(=O)n12,19.3 µM
8,CCOC(=O)c1nn(-c2ccccc2)c2nc3nc(-c4cccs4)cc(-c4ccccc4)c3c(=O)n12,26.6 µM
9,Nc1n[nH]c2nc3nc(-c4cccs4)cc(-c4ccccc4)c3c(=O)n12,43.7 µM
10,CCOC(=O)c1nn(-c2ccc(C)cc2)c2nc3nc(-c4cccs4)cc(-c4ccccc4)c3c(=O)n12,37.8 µM
11,O=c1c2c(-c3ccccc3)cc(-c3cccs3)nc2nc2[nH][nH]c(=S)n12,54.1 µM
12,CC(=O)c1nn(-c2ccc(S(N)(=O)=O)cc2)c2nc3nc(-c4cccs4)cc(-c4ccccc4)c3c(=O)n12,0.41 µM
13,Cc1n[nH]c2nc3nc(-c4cccs4)cc(-c4ccccc4)c3c(=O)n12,55.5 µM
14,CCOC(=O)c1nn(-c2ccc(Cl)cc2)c2nc3nc(-c4cccs4)cc(-c4ccccc4)c3c(=O)n12,72.6 µM
15,O=c1[nH]cc(F)c(=O)[nH]1 [FLUOROURACIL],4.21 µM
16,O=c1c2c(-c3ccccc3)cc(-c3cccs3)nc2nc2[nH]ncn12,21.7 µM
17,O=c1[nH]c(N/N=C/c2ccccc2)nc2nc(-c3cccs3)cc(-c3ccccc3)c12,32.1 µM
18,COc1ccc(-n2nc(C(C)=O)n3c(=O)c4c(-c5ccccc5)cc(-c5cccs5)nc4nc23)cc1,24.6 µM
19,Cc1ccc(/C=N/Nc2nc3nc(-c4cccs4)cc(-c4ccccc4)c3c(=O)[nH]2)cc1,56.6 µM
20,O=c1[nH][nH]c2nc3nc(-c4cccs4)cc(-c4ccccc4)c3c(=O)n12,14.7 µM
21,CC(=O)c1nn(-c2ccccc2)c2nc3nc(-c4cccs4)cc(-c4ccccc4)c3c(=O)n12,58.3 µM
